Experimental data: PubChem BioAssay AID504436 (Sanford-Burnham Center for Chemical Genomics, 2011)
Calls of active or inactive are those of the source.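 Rule for the calls: active = mean IC50 below 20 µM in the confirmatory beta-arrestin antagonist test; inactive = the rest.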

Molecular target: Apelin receptor (Homo sapiens) (UniProt P35414)
Assay: APJ receptor antagonists, beta-arrestin recruitment, SAR follow-up, cell-based, CHO-K1 AGTRL-1, PathHunter luminescence, set 5 (AID 504436)
Settings: antagonist
Method in brief: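 System: CHO-K1 PathHunter APJ beta-arrestin cells / Detection: luminescence from beta-gal fragment complementation upon beta-arrestin recruitment / Times: overnight seeding, 90 min exposure at 25 °C, 60 min detection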

Chain of Apelin receptor (Homo sapiens) (P35414 whole entry, looked up): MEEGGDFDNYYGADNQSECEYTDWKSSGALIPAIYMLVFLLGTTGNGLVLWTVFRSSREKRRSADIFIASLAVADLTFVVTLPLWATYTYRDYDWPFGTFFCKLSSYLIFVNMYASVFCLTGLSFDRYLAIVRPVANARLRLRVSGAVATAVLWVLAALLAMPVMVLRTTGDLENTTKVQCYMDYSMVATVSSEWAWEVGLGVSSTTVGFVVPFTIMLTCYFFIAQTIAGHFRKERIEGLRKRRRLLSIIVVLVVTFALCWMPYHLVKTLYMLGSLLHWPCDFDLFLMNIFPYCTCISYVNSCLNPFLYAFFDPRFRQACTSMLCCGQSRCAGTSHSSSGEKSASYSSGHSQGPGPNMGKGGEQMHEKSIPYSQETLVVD

SMILES: O=C(Oc1coc(CN2CCOCC2)cc1=O)c1ccc([N+](=O)[O-])cc1
- IC50: 16.4 µM

SMILES: Cc1ccc(SCc2cc(=O)c(OC(=O)c3ccc(Cl)c([N+](=O)[O-])c3)co2)cc1
- IC50: 12.8 µM

SMILES: Cc1cc(C)nc(SCc2cc(=O)c(OC(=O)c3ccc(-c4nccs4)cc3)co2)n1
- IC50: > 79 µM (inactive)

SMILES: Cc1ccnc(SCc2cc(=O)c(NC(=O)c3ccc([N+](=O)[O-])cc3)co2)n1
- IC50: > 79 µM (inactive)

SMILES: O=C(Oc1coc(CSc2ccc(OC(F)(F)F)cc2)cc1=O)c1ccc(Cl)c([N+](=O)[O-])c1
- IC50: inactive

SMILES: COc1ccc(SCc2cc(=O)c(OC(=O)c3ccc(Cl)c([N+](=O)[O-])c3)co2)cc1
- IC50: 8.27 µM

SMILES: O=C(Oc1coc(CN2CCOCC2)cc1=O)c1ccccc1
- IC50: > 79 µM (inactive)

SMILES: O=C(Oc1coc(CSc2ccc(Cl)cc2)cc1=O)c1ccc(Cl)c([N+](=O)[O-])c1
- IC50: 4.53 µM
